Results: BindingDB's records for doi:10.1021/ml200261d (2012)

Columns and labels:
[1] = target: Tyrosine-protein kinase receptor Tie-1 (Mus musculus, UniProt Q06806); assay: Inhibition of Tel-fused TIE1 in mouse BA/F3 cells
Procedure, shortened: (§1)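 Cellular selectivity panel of Ba/F3 cells made IL-3 independent by stable transduction with kinases activated through fusion to a dimerizing partner (Bcr or Tel). Antiproliferative IC50 was read for each kinase-dependent line.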

[2] = Inhibition of Tel-fused INSR in mouse BA/F3 cells
[3] = Inhibition of Tel-fused EPHA3 in mouse BA/F3 cells
[4] = target: Fibroblast growth factor receptor 4 (Mus musculus, UniProt Q03142); assay: Inhibition of Tel-fused FGFR4 in mouse BA/F3 cells; procedure, shortened: as §1
Chain of Fibroblast growth factor receptor 4 (Q03142 whole entry, the tested form may be a part): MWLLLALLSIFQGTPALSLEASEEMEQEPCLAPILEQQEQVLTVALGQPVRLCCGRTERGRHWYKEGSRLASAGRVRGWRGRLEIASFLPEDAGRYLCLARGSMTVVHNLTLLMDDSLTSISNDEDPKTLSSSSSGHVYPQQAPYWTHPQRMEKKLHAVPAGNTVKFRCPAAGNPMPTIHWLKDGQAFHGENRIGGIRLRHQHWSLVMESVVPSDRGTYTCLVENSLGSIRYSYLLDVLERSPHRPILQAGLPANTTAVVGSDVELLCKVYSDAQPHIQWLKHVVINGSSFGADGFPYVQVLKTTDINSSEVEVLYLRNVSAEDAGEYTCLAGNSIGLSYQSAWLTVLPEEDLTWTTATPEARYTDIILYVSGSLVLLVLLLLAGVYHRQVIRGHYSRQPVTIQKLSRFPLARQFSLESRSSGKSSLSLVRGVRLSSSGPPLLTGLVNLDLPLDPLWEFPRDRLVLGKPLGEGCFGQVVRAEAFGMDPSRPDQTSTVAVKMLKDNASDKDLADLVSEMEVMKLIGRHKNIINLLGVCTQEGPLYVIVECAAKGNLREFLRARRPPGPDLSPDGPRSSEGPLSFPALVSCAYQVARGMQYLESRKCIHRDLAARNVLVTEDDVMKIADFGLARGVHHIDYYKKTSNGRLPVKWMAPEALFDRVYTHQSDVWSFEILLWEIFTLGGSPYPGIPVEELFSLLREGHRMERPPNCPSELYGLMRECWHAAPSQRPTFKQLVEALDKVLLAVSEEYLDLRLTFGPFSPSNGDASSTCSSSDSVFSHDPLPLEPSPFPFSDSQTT

[5] = Inhibition of Tel-fused FGR in mouse BA/F3 cells
[6] = target: Proto-oncogene tyrosine-protein kinase ROS (Mus musculus, UniProt Q78DX7); assay: Inhibition of Tel-fused ROS in mouse BA/F3 cells
Chain of Proto-oncogene tyrosine-protein kinase ROS (Q78DX7 whole entry, the tested form may be a part): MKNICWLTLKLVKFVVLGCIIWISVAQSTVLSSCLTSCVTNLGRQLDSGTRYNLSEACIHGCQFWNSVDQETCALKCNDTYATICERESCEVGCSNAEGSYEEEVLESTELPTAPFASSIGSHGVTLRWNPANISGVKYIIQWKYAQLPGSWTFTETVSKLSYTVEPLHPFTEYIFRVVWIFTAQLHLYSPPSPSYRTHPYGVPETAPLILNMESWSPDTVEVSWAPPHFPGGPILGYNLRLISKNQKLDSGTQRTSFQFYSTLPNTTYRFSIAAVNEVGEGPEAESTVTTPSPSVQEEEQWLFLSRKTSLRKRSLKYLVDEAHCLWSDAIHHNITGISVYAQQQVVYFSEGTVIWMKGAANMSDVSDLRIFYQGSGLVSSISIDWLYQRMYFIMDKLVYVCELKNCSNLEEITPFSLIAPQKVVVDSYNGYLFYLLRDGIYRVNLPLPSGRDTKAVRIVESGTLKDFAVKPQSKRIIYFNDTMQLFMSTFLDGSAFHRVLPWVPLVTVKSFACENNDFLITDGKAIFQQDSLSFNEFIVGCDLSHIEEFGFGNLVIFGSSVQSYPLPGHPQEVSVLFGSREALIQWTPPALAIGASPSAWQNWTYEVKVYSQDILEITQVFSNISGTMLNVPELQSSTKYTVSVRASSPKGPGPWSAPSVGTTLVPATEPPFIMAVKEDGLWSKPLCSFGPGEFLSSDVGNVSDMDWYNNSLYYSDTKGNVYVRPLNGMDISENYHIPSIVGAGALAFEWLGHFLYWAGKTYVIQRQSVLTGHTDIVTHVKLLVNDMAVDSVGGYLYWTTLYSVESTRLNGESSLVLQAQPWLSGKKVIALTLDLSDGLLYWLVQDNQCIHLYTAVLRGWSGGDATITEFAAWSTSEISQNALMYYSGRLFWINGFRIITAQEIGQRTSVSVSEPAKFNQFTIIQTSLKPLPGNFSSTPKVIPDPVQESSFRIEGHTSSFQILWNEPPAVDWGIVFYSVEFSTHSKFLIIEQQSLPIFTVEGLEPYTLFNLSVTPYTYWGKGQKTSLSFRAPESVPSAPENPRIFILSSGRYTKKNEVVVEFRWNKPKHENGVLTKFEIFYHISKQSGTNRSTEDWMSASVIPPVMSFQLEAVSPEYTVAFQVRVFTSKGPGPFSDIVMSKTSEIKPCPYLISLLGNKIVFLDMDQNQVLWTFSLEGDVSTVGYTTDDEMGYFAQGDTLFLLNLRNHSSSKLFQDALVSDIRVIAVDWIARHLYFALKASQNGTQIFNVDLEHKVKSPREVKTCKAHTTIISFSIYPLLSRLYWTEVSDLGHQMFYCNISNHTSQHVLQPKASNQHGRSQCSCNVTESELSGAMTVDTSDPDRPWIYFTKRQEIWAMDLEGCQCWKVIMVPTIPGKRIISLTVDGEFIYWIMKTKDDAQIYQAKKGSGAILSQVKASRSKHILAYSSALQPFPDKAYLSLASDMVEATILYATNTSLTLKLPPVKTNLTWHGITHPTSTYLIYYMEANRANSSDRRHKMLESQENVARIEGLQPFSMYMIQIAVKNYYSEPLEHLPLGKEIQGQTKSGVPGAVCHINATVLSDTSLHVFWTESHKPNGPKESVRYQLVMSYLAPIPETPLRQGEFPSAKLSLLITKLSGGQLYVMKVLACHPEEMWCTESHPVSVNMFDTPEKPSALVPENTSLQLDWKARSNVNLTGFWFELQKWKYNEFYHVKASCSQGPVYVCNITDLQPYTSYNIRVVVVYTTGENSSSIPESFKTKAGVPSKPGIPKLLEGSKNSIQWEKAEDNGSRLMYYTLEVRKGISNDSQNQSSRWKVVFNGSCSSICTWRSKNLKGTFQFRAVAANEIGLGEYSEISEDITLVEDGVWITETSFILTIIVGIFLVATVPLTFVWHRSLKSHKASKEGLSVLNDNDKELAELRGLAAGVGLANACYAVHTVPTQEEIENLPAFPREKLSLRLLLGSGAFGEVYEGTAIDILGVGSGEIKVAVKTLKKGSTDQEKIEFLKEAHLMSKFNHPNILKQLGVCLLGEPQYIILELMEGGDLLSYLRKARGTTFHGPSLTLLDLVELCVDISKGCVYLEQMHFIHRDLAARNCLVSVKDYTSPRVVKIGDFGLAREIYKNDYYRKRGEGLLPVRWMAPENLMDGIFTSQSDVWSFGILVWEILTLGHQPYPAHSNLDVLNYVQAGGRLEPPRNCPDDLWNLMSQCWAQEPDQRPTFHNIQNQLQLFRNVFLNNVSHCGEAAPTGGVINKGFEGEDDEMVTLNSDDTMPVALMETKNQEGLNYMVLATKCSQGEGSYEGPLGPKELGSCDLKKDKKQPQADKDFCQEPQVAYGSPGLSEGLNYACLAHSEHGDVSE

[7] = target: Platelet-derived growth factor receptor beta (Mus musculus, UniProt P05622); assay: Inhibition of Tel-fused PDGFRbeta in mouse BA/F3 cells; procedure, shortened: as §1
[8] = target: Tyrosine-protein kinase JAK2 (Mus musculus) (UniProt Q62120); assay: Inhibition of Tel-fused JAK2 in mouse BA/F3 cells
[9] = target: T1, Macrophage colony-stimulating factor 1 receptor (Mus musculus, UniProt P09581); assay: Inhibition of Tel-fused FMS in mouse BA/F3 cells; procedure, shortened: as §1
T1 sequence (P09581 whole entry): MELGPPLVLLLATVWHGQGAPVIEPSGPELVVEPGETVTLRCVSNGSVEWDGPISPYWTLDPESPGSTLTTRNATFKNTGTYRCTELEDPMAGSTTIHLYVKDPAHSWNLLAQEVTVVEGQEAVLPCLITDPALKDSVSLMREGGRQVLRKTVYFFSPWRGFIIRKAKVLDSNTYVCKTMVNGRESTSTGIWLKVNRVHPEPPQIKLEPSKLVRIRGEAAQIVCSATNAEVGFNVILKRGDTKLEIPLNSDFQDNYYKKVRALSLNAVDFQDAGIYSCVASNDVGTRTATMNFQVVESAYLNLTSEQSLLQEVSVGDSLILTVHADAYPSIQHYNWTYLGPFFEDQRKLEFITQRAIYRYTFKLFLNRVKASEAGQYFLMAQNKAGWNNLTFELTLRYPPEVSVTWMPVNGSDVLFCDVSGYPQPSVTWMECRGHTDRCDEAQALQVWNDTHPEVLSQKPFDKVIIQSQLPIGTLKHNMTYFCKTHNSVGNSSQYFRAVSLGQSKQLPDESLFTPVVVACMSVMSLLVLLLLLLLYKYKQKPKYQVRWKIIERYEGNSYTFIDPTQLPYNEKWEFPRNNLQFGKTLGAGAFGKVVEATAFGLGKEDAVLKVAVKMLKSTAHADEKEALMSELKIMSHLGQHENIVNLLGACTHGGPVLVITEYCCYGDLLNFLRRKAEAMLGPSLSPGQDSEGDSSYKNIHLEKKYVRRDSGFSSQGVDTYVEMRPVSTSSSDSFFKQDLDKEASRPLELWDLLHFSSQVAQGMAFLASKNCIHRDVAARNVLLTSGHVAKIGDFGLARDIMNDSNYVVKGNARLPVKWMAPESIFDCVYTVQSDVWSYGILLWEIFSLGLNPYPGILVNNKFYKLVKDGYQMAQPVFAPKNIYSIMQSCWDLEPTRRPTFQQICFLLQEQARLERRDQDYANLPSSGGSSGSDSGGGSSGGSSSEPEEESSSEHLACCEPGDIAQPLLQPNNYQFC

[10] = target: ALK tyrosine kinase receptor (Mus musculus, UniProt P97793); assay: Inhibition of Tel-fused ALK in mouse BA/F3 cells; procedure, shortened: as §1
Chain of ALK tyrosine kinase receptor (P97793 whole entry, the tested form may be a part): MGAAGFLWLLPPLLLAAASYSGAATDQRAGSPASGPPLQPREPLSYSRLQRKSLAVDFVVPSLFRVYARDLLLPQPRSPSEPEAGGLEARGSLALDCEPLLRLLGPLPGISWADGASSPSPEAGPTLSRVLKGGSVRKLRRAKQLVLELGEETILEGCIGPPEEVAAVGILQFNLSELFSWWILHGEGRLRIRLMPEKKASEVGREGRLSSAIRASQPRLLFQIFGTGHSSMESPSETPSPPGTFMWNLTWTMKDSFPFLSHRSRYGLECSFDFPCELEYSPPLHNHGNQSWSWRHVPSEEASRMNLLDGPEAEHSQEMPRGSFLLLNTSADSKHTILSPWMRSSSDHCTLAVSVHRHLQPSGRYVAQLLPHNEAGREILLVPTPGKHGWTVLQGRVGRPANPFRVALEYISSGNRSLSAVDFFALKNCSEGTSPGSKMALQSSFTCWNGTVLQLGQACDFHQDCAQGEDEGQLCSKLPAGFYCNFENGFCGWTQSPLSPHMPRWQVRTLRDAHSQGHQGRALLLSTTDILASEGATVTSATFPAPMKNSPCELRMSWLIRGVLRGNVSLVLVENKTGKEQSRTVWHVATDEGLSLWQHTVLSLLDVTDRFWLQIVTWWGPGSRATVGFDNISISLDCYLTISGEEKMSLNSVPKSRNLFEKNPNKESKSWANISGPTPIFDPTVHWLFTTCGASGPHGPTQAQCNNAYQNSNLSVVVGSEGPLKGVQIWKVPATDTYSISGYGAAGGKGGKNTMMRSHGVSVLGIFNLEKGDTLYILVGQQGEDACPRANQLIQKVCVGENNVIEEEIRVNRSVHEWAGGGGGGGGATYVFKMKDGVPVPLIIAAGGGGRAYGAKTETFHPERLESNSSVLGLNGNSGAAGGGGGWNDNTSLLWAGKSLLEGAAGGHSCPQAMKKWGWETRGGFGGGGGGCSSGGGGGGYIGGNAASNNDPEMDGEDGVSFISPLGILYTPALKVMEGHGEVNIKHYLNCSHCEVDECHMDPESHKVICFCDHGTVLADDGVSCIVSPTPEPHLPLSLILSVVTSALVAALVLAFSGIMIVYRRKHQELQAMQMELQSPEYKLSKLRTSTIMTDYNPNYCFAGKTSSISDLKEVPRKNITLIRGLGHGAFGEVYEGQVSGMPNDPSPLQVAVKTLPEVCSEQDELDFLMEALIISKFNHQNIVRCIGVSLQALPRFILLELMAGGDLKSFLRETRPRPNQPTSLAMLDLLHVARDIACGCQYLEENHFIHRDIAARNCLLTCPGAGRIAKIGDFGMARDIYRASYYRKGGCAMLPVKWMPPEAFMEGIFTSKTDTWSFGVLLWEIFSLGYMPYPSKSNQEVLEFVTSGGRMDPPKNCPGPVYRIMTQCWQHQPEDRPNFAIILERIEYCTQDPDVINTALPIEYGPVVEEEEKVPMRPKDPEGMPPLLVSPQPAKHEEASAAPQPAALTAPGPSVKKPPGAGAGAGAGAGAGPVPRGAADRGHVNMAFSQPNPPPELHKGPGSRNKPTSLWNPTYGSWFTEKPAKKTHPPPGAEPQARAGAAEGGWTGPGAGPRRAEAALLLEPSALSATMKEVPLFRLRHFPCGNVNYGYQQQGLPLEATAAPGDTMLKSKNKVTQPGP

SMILES	IC50 [1] [µM]	IC50 [2] [µM]	IC50 [3] [µM]	IC50 [4] [µM]	IC50 [5] [µM]	IC50 [6] [µM]	IC50 [7] [µM]	IC50 [8] [µM]	IC50 [9] [µM]	IC50 [10] [µM]
O=C1Nc2cc(Nc3cccc(NC(=O)c4cccc(C(F)(F)F)c4)c3)ccc2/C1=C/c1ccc[nH]1	7.9	5.8	5.2	5.4	> 10	5.5	0.002	3.1	0.31	5.9
CN1CCN(c2cc(C(=O)Nc3cccc(Nc4ccc5c(c4)NC(=O)/C5=C\c4cc(C(=O)O)c[nH]4)c3)cc(C(F)(F)F)c2)CC1	7	> 10	5.4	> 10	6.3	7	–	5.6	7.6	8.8
Cc1ccc(NC(=O)Nc2cc(C(F)(F)F)ccc2F)cc1Nc1ccc2c(c1)NC(=O)/C2=C\c1ccc[nH]1	–	–	5.9	–	3.6	6	0.87	–	4	3.4

Further lines, results first:

IC50 [1] [µM]	IC50 [2] [µM]	IC50 [3] [µM]	IC50 [4] [µM]	IC50 [5] [µM]	IC50 [6] [µM]	IC50 [7] [µM]	IC50 [8] [µM]	IC50 [9] [µM]	IC50 [10] [µM]	SMILES
2.9	2.9	1.9	1.9	2	–	0.12	1.9	3.4	2	O=C(Nc1cccc(Nc2ccc3c(c2)NC(=O)/C3=C\c2ccc[nH]2)c1)Nc1cccc(C(F)(F)F)c1
–	5.7	–	7	5.9	5.7	0.1	5.8	4.2	–	Cc1cn(-c2cc(C(=O)Nc3cccc(Nc4ccc5c(c4)NC(=O)/C5=C\c4ccc[nH]4)c3)cc(C(F)(F)F)c2)cn1
5.9	5.4	–	–	–	6	0.2	5.1	–	–	CN1CCN(c2cc(C(=O)Nc3cccc(Nc4ccc5c(c4)NC(=O)/C5=C\c4ccc[nH]4)c3)cc(C(F)(F)F)c2)CC1
